In PMC7396962 (Xenobiotica; the fate of foreign compounds in biological …, 2020):

How the values were obtained:
BCRP = molecular target: T1, BCRP (Homo sapiens, UniProt Q9UNQ0); assay: Glucuronide excretion in HeLa1A1 cells with DIPY; format: cell-based; conditions: CA 10 μM, DIPY 5 or 20 μM
T1 sequence (Q9UNQ0 1-655): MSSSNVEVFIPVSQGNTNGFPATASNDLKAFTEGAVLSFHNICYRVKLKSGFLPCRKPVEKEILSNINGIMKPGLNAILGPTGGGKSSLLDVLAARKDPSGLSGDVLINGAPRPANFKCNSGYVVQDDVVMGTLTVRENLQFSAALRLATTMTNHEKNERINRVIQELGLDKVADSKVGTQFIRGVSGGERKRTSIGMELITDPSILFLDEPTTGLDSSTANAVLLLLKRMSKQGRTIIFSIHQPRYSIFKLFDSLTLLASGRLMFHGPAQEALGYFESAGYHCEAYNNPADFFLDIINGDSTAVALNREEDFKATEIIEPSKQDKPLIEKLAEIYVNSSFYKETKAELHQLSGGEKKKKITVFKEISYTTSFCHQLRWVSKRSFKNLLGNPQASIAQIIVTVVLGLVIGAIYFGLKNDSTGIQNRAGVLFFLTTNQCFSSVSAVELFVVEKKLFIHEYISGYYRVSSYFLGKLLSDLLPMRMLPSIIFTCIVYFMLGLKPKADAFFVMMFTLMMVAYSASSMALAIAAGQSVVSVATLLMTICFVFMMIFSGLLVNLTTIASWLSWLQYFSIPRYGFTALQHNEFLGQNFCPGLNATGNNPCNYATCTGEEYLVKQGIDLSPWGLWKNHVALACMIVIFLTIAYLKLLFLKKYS
In short: (§1)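 HeLa cells overexpressing UGT1A1 grown in DMEM/10% FBS, seeded 2 × 10^5 cells/well and used near 90% confluence after HBSS washes. Exposed at 37 °C to test compound 10 μM in HBSS with inhibitor 5 or 20 μM or vehicle. Medium sampled at 0.5, 1, 1.5 and 2 h; cells lysed at 2 h in 50% methanol. Excretion rate, CLapp (ER/intracellular concentration) and fmet calculated; triplicate.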

MRPs = assay: Glucuronide excretion in HeLa1A1 cells with MK571; format: cell-based; conditions: CA 10 μM, MK571 5 or 20 μM
In short: as §1

| SMILES | CA-O-glucuronide excretion (BCRP) | fmet values (BCRP) | intracellular amounts of glucuronide levels (BCRP) | fmet value (MRPs) | intracellular accumulation of glucuronide (MRPs) |
| --- | --- | --- | --- | --- | --- |
| OCCN(CCO)c1nc(N2CCCCC2)c2nc(N(CCO)CCO)nc(N3CCCCC3)c2n1 [DIPY, dipyridamole] | moderate decrease | significant decrease | statistical increase | – | – |
| CN(C)C(=O)CCSC(SCCC(=O)O)c1cccc(/C=C/c2ccc3ccc(Cl)cc3n2)c1 (centres unmarked) [MK571] | – | – | – | significant reduction | elevated |
